This note sets out measurements from ChEMBL document CHEMBL5620363, “HIV-1 protease inhibitors with a P1 phosphonate modification maintain potency against drug-resistant variants by increased interactions with flap residues” (Eur J Med Chem, 2023).

Data set [1] deals with Human immunodeficiency virus 1. The data set can be described thus: Antiviral activity against drug-resistant HIV-1 harboring protease L10F/I13V/L33F/K45R/M46I/I47V/I50V/F53L/I54L/I66F/A71V/T74A/L76S/V82I mutant infected in human TZM-bl cells using virus particles harvested from 24 hrs drug-treated human CEM cells infected with virus assessed as reduction in viral infection measured after 48 hrs in TZM-bl cells by Firefly luciferase based assay. To be noted: Human immunodeficiency virus 1, TZM-bl. Format: functional, organism-based. The method, boiled down:
(§1)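 Virus stocks grown by infecting 3 × 10^6 CEM cells with virus at 37 °C for 2–3 h, then RPMI with medium changes every 48 h until CPE. Infected CEM cells plated onto five-fold serial inhibitor dilutions in RPMI (top 100 μM).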

The test system of data set [2] is Human immunodeficiency virus 1. The data set can be described thus: Selectivity ratio of EC50 for drug-resistant HIV-1 harboring protease L10F/V11I/I13V/V32I/L33F/K43T/M46L/I54L/A71V/V82I/I84V/L89M/T91S/Q92R mutant infected in human TZM-bl cells to EC50 for wild-type HIV-1 NL4-3 infected in human TZM-bl cells. The format is functional.
In data set [3] the test system is Human immunodeficiency virus 1. Description: Selectivity ratio of EC50 for DRV-resistant HIV-1 infected in human TZM-bl cells to EC50 for wild-type HIV-1 NL4-3 infected in human TZM-bl cells. Format: functional.
Data set [4] relates to Human immunodeficiency virus 1. The data set can be described thus: Selectivity ratio of EC50 for drug-resistant HIV-1 harboring protease L10F/L33F/M46I/I47V/I50V/F53L/L63P/A71V/L76S/V82I/I85V/L89I mutant infected in human TZM-bl cells to EC50 for wild-type HIV-1 NL4-3 infected in human TZM-bl cells. Format: functional.
Data set [5] concerns Human immunodeficiency virus 1. The data set can be described thus: Antiviral activity against DRV-resistant HIV-1 infected in human TZM-bl cells using virus particles harvested from 24 hrs drug-treated human CEM cells infected with virus assessed as reduction in viral infection measured after 48 hrs in TZM-bl cells by Firefly luciferase based assay. The format is functional, organism-based. As to conditions: Human immunodeficiency virus 1, TZM-bl. An outline of the steps: as §1

In data set [6] the test system is Human immunodeficiency virus 1. Description: Selectivity ratio of EC50 for drug-resistant HIV-1 harboring Gag mutation/protease I13V/G16E/V32I/L33F/K45I/M46I/A71V/L76V/V82F/I84V mutant infected in human TZM-bl cells to EC50 for wild-type HIV-1 NL4-3 infected in human TZM-bl cells. The format is functional.
For data set [7], the system named is Human immunodeficiency virus 1. Description: Antiviral activity against drug-resistant HIV-1 harboring protease L10F/I15V/M46I/I47V/I50V/F53L/A71V/V82I/I84V/L89T mutant infected in human TZM-bl cells using virus particles harvested from 24 hrs drug-treated human CEM cells infected with virus assessed as reduction in viral infection measured after 48 hrs in TZM-bl cells by Firefly luciferase based assay. The format is functional, organism-based. As to conditions: Human immunodeficiency virus 1, TZM-bl. The method, boiled down: as §1

For data set [8], the system named is Human immunodeficiency virus 1. The data set can be described thus: Antiviral activity against drug-resistant HIV-1 harboring Gag mutation/protease I13V/G16E/V32I/L33F/K45I/M46I/A71V/L76V/V82F/I84V mutant infected in human TZM-bl cells using virus particles harvested from 24 hrs drug-treated human CEM cells infected with virus assessed as reduction in viral infection measured after 48 hrs in TZM-bl cells by Firefly luciferase based assay. The format is functional, organism-based. As to conditions: Human immunodeficiency virus 1, TZM-bl. An outline of the steps: as §1

For data set [9], the system named is Human immunodeficiency virus 1. Description: Antiviral activity against drug-resistant HIV-1 harboring protease L10F/L33F/M46I/I47V/I50V/F53L/L63P/A71V/L76S/V82I/I85V/L89I mutant infected in human TZM-bl cells using virus particles harvested from 24 hrs drug-treated human CEM cells infected with virus assessed as reduction in viral infection measured after 48 hrs in TZM-bl cells by Firefly luciferase based assay. Format: functional, organism-based. To be noted: Human immunodeficiency virus 1, TZM-bl.

In data set [10] the test system is Human immunodeficiency virus 1. The data set can be described thus: Selectivity ratio of EC50 for drug-resistant HIV-1 harboring RT mutation/protease I13V/G16E/V32I/L33F/K45I/M46I/A71V/L76V/V82F/I84V mutant infected in human TZM-bl cells to EC50 for wild-type HIV-1 NL4-3 infected in human TZM-bl cells. Format: functional.
The test system of data set [11] is Human immunodeficiency virus 1. The data set can be described thus: Antiviral activity against wild-type HIV-1 NL4-3 infected in human TZM-bl cells using virus particles harvested from 24 hrs drug-treated human CEM cells infected with virus assessed as reduction in viral infection measured after 48 hrs in TZM-bl cells by Firefly luciferase based assay. As to conditions: Human immunodeficiency virus 1, NL4-3, TZM-bl. The format is functional, organism-based. The method, boiled down:
as §1

The subject of data set [12] is Human immunodeficiency virus 1. The data set can be described thus: Antiviral activity against drug-resistant HIV-1 harboring RT mutation/protease I13V/G16E/V32I/L33F/K45I/M46I/A71V/L76V/V82F/I84V mutant infected in human TZM-bl cells using virus particles harvested from 24 hrs drug-treated human CEM cells infected with virus assessed as reduction in viral infection measured after 48 hrs in TZM-bl cells by Firefly luciferase based assay. As to conditions: Human immunodeficiency virus 1, TZM-bl. The format is functional, organism-based. The method, boiled down: as §1

Data set [13] deals with Human immunodeficiency virus 1. The data set can be described thus: Selectivity ratio of EC50 for drug-resistant HIV-1 harboring protease L10F/I15V/M46I/I47V/I50V/F53L/A71V/V82I/I84V/L89T mutant infected in human TZM-bl cells to EC50 for wild-type HIV-1 NL4-3 infected in human TZM-bl cells. Format: functional.
The test system of data set [14] is Human immunodeficiency virus 1. Description: Antiviral activity against drug-resistant HIV-1 harboring protease L10F/V11I/I13V/V32I/L33F/K43T/M46L/I54L/A71V/V82I/I84V/L89M/T91S/Q92R mutant infected in human TZM-bl cells using virus particles harvested from 24 hrs drug-treated human CEM cells infected with virus assessed as reduction in viral infection measured after 48 hrs in TZM-bl cells by Firefly luciferase based assay. To be noted: Human immunodeficiency virus 1, TZM-bl. Format: functional, organism-based. The method, boiled down:
as §1

The subject of data set [15] is Human immunodeficiency virus 1. The data set can be described thus: Selectivity ratio of EC50 for drug-resistant HIV-1 harboring protease L10F/I13V/L33F/K45R/M46I/I47V/I50V/F53L/I54L/I66F/A71V/T74A/L76S/V82I mutant infected in human TZM-bl cells to EC50 for wild-type HIV-1 NL4-3 infected in human TZM-bl cells. Format: functional.
A short description of data set [16]: Binding affinity to drug-resistant HIV-1 protease I13V/G16E/V32I/L33F/K45I/M46I/V82F/I84V mutant expressed in Escherichia coli TAP-106 cells assessed as inhibition constant using a EDANS/DABCYL FRET-peptide substrate preincubated for 1 hr followed by substrate addition measured after 1 hr by fluorogenic assay. On the set-up: species or system Human immunodeficiency virus 1.

Data set [17] concerns Human immunodeficiency virus 1. Description: Antiviral activity against wild-type HIV-1 NL4-3 infected in human TZM-bl cells using virus particles harvested from 18 hrs drug-treated HEK293T cells harboring viral transfection assessed as reduction in viral infection measured after 48 hrs in TZM-bl cells by luciferase based assay. Format: functional, organism-based. As to conditions: Human immunodeficiency virus 1, NL4-3, TZM-bl.

The nature of data set [18]: Binding affinity to drug-resistant HIV-1 protease I13V/G16E/V32I/L33F/K45I/M46I/V82F/I84V/A71V/L76V mutant expressed in Escherichia coli TAP-106 cells assessed as inhibition constant using a EDANS/DABCYL FRET-peptide substrate preincubated for 1 hr followed by substrate addition measured after 1 hr by fluorogenic assay. On the set-up: species or system Human immunodeficiency virus 1.

Data set [19] concerns the target Protease (Human immunodeficiency virus 1, UniProt Q9YQ12, I84V). Description: Binding affinity to drug-resistant HIV-1 protease I84V mutant expressed in Escherichia coli TAP-106 cells assessed as inhibition constant using a EDANS/DABCYL FRET-peptide substrate preincubated for 1 hr followed by substrate addition measured after 1 hr by fluorogenic assay.
The nature of data set [20]: Cytotoxicity against HEK293T cells incubated for 48 hrs by absorbance based assay. The format is toxicity, cell-based, HEK-293T. To be noted: human, HEK293T cells.
Data set [21] in a line: Binding affinity to drug-resistant HIV-1 protease I13V/G16E/V32I/L33F/K45I/M46I/V82F/I84V/A71V/L76V/I54L mutant expressed in Escherichia coli TAP-106 cells assessed as inhibition constant using a EDANS/DABCYL FRET-peptide substrate preincubated for 1 hr followed by substrate addition measured after 1 hr by fluorogenic assay. Further details: species or system Human immunodeficiency virus 1.

A short description of another data set: in vitro. To be noted: human.
Data set [22] addresses Protease (Human immunodeficiency virus 1, UniProt Q9YQ12, A71V/I50V). The data set can be described thus: Binding affinity to drug-resistant HIV-1 protease I50V/A71V mutant expressed in Escherichia coli TAP-106 cells assessed as inhibition constant using a EDANS/DABCYL FRET-peptide substrate preincubated for 1 hr followed by substrate addition measured after 1 hr by fluorogenic assay.

Sequence of Protease (Human immunodeficiency virus 1, UniProt Q9YQ12, I84V) (Q9YQ12 entry or part of it I84V): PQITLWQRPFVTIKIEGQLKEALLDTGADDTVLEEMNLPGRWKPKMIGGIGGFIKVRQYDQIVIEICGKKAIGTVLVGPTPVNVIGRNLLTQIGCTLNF
Sequence of Protease (Human immunodeficiency virus 1, UniProt Q9YQ12, A71V/I50V) (Q9YQ12 entry or part of it A71V/I50V): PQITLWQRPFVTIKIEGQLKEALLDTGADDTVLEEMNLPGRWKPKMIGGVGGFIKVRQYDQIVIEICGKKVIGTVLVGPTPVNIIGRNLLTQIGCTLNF

Take `CCC(CC)CN(C[C@@H](O)[C@H](Cc1ccccc1)NC(=O)O[C@H]1CO[C@H]2OCC[C@H]21)S(=O)(=O)c1ccc(OC)cc1`: the EC50 (in general, the concentration that produces a half-maximal response) in data set [1] turned out to be 16700 nM; in data set [5], 1600 nM; in data set [7], 21800 nM; in [8] it was 140 nM; in data set [9], 800 nM; in [11] it was 3 nM. Moreover, the figures for the EC50 in data set [12] and in [14] were 250 nM and 5380 nM, respectively. For the same molecule, the “Ratio EC50” value in [2] was determined as 1793; in data set [3], 533; in data set [4], 267; in data set [6] it was 47; in [10] it was 83; in data set [13], 7267. The “Ratio EC50” value in data set [15] was determined as 5567.
`CCOP(=O)(COc1ccc(C[C@H](NC(=O)O[C@H]2CO[C@H]3OCC[C@H]32)[C@H](O)CN(C[C@@H](C)CC)S(=O)(=O)c2ccc(CO)cc2)cc1)OCC`: the Ki (usually the equilibrium dissociation constant of an inhibitor or competing ligand from its target) in data set [16] is 4.98 nM; in [18], 52.9 nM; at Protease [19], less than 0.005 nM; in [21] it was 103 nM; on Protease [22], less than 0.005 nM. Moreover, the EC50 in [17] was determined as 27.3 nM. The CC50 (in general, the concentration that lowers cell viability or growth by half) at 48 h in data set [20] is more than 100000 nM. Further, the selectivity ratio in the data set “in vitro” is more than 3.66.
